Test results reported in ChEMBL document CHEMBL1124861, “Thermodynamics of the interaction of inhibitors with the binding site of recombinant human renin” (J Med Chem, 1990).
pKd: −log10 of the molar value. *1 amine or outer side, *2 acyl side, *3 side chain or, on linkers, in order; H or OH if unused. Where a SMILES comes first, the peptide text is derived from it. [ ]: non-standard residue; d: D form. The star is where a group is joined. ξ: configuration not given here. Sta(3ξ) = CC(C)C[C@H](N[*:1])C(O)CC(=O)[*:2]; Sta = CC(C)C[C@H](N)[C@@H](O)CC(=O)O; Isovaleryl = CC(C)CC(=O)*

molecular target: T1, Renin (Homo sapiens, UniProt P00797); test: Dissociation constant (Kd) of renin inhibitor was determined over a temperature range of 8-37 degree by the fluorescence displacement assay
T1 sequence (P00797 whole entry): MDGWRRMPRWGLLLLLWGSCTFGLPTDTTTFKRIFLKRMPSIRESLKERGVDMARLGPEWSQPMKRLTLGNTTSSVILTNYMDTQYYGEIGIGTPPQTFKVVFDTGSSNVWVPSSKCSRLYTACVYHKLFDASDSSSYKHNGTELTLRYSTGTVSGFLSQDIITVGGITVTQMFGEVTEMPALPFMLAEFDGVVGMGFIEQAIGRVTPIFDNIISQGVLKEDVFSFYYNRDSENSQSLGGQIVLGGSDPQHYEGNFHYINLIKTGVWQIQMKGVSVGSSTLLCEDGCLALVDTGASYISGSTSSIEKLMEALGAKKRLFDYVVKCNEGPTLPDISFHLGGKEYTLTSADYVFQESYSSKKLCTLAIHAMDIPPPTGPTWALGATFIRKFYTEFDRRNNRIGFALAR
Procedure, shortened: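 Recombinant human renin, purified, with stock concentration set by amino acid analysis. Competitive displacement of a dansylated fluorescent peptide inhibitor, read on a spectrofluorometer in ratio mode at 8–37 °C. Unlabeled-inhibitor Kd was calculated from probe Kd, probe concentration, fraction of probe bound, total inhibitor and enzyme concentrations. Duplicates were run at two inhibitor concentrations, and van't Hoff plots were built.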

Going from `CC[C@H](C)[C@H](NC(=O)[C@@H](C[C@H](O)[C@H](CC(C)C)NC(=O)[C@H](Cc1cnc[nH]1)NC(=O)[C@H](Cc1ccccc1)NC(=O)[C@@H]1CCCN1C(C)=O)C(C)C)C(N)=O` to `CC[C@H](C)[C@H](NC(=O)[C@@H](C[C@H](O)[C@H](CC(C)C)NC(=O)[C@H](Cc1c[nH]cn1)NC(=O)[C@H](Cc1ccccc1)NC(=O)[C@H]1CCCN1C(C)=O)C(C)C)C(N)=O`, the pKd rises from 8.27 to 8.89 (0.62 log units). The second binds more tightly here.

Compared with `CC(=O)N[C@@H](Cc1ccccc1)C(=O)N[C@@H](Cc1c[nH]cn1)C(=O)N[C@H](CN[C@@H](Cc1ccccc1)C(N)=O)Cc1ccccc1`, `CC[C@H](C)[C@H](NC(=O)[C@@H](C[C@H](O)[C@H](CC(C)C)NC(=O)[C@H](Cc1cnc[nH]1)NC(=O)[C@H](Cc1ccccc1)NC(C)=O)C(C)C)C(N)=O` is 0.23 log units lower in pKd: 6.66 for the first, 6.43 for the second.

Compared with `CC[C@H](C)[C@H](NC(=O)[C@@H](C[C@H](O)[C@H](CC(C)C)NC(=O)[C@H](Cc1c[nH]cn1)NS(=O)(=O)c1cccc2c(N(C)C)cccc12)C(C)C)C(=O)NCc1ccccn1`, `CCC(C)CNC(=O)[C@H](Cc1ccccc1)NC[C@H](Cc1ccccc1)NC(=O)[C@H](Cc1cnc[nH]1)NC(=O)[C@H](Cc1ccccc1)NC(=O)[C@@H]1CCCN1C(C)=O` (stereo partly drawn) is 2.60 log units higher in pKd: 6.00 for the first, 8.60 for the second.

First: CC(=O)N1CCC[C@H]1C(=O)N[C@@H](Cc1ccccc1)C(=O)N[C@@H](Cc1c[nH]cn1)C(=O)N[C@H](CN[C@@H](Cc1ccccc1)C(N)=O)Cc1ccccc1
Second: CC[C@H](C)[C@H](NC(=O)[C@@H](NC[C@H](CC(C)C)NC(=O)[C@H](Cc1c[nH]cn1)NC(=O)[C@H](Cc1ccccc1)NC(=O)[C@@H]1CCCN1C(=O)[C@H](Cc1c[nH]cn1)NC(=O)[C@@H]1CCCN1)C(C)C)C(=O)N[C@@H](Cc1c[nH]cn1)C(=O)N[C@@H](CCCCN)C(=O)O
The pKd of the first is 0.56 log units lower: 7.54 for the first, 8.10 for the second. The second binds more tightly here.

First: CC[C@H](C)[C@H](NC(=O)C[C@H](O)[C@H](CC(C)C)NC(=O)[C@H](Cc1cnc[nH]1)NC(=O)[C@H](Cc1ccccc1)NC(C)=O)C(N)=O (Ac-FH[Sta]I-NH2)
Second: CC[C@H](C)[C@H](NC(=O)C[C@H](O)[C@H](CC(C)C)NC(=O)[C@H](Cc1c[nH]cn1)NC(=O)[C@H](Cc1ccccc1)NC(=O)[C@@H]1CCCN1C(=O)[C@H](Cc1c[nH]cn1)NC(C)=O)C(N)=O (Ac-HPFH[Sta]I-NH2)
The pKd of the first is 0.95 log units lower: 6.69 for the first, 7.64 for the second. The second binds more tightly here.

Compared with `CC[C@H](C)[C@H](NC(=O)C[C@H](O)[C@H](CC(C)C)NC(=O)[C@H](Cc1c[nH]cn1)NC(=O)[C@H](Cc1ccccc1)NC(=O)[C@@H]1CCCN1C(C)=O)C(N)=O` (Ac-PFH[Sta]I-NH2), `CC[C@H](C)[C@H](NC(=O)CC(O)[C@H](CC(C)C)NC(=O)[C@H](Cc1c[nH]cn1)NC(=O)[C@H](Cc1ccccc1)NC(=O)[C@@H]1CCCN1C(=O)[C@H](Cc1c[nH]cn1)NC(=O)CC(C)C)C(=O)N[C@@H](Cc1ccccc1)C(N)=O` (stereo partly drawn) (Isovaleryl-HPFH[Sta(3ξ)]IF-NH2) is 1.76 log units higher in pKd: 7.01 for the first, 8.77 for the second. The second binds more tightly here.

Compound H-PHPFHFFIHK-OH has a pKd of 6.09.
